These results are taken from ChEMBL document CHEMBL2311367, “Synthesis, biological evaluation, and molecular modeling of glycyrrhizin derivatives as potent high-mobility group box-1 inhibitors with anti-heart-failure activity in vivo” (J Med Chem, 2013).

Molecules are shown by their SMILES. Positions count from the first letter of the chain named. Calls of active or inactive are those of the source. No cut-off for these calls is given here.

The target in assay [1] is T1, High mobility group protein B1 (Mus musculus) (UniProt P63158).
T1 sequence (whole entry): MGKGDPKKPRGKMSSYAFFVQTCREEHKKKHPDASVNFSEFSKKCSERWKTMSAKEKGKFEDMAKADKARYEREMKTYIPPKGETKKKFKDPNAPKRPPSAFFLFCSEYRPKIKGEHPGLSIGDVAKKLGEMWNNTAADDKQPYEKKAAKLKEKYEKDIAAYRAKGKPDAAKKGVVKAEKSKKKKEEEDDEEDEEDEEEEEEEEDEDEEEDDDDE
The experiment in a line: Inhibition of HMGB1 in mouse RAW264.7 cells assessed as LPS-induced TNFalpha release treated for 2 hrs prior to LPS-challenge measured after 16 hrs by ELISA. In kind it is cell-based. Put shortly: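 RAW 264.7 murine macrophage-like cells grown in RPMI 1640 with 10% heat-inactivated FBS and 2 mM glutamine, 5% CO2. Compounds or HMGB1 neutralizing antibody added 2 h before LPS (0.01 ng/mL), then 16 h stimulation; TNF-α in supernatant measured by ELISA. Each compound run at least twice in triplicate; ED50 given with 95% confidence interval.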
For orientation: An ELISA detects its analyte on a solid surface through an enzyme-linked reagent.

Assay [2] deals with T2, High mobility group protein B1 (Homo sapiens, UniProt P09429).
T2 sequence (P09429 whole entry): T1 sequence (whole entry) with D189E, E202D
Description: Binding affinity to HMGB1 (unknown origin).

Assay [3] relates to Mus musculus. The experiment in a line: Cardioprotective activity against DOX-induced acute heart failure DCM in ip dosed C57BL/6J mouse model assessed as increase in fractional shortening administered qd from day 10 post DOX-challenge measured after 50 days by echocardiography. The assay is classed as functional, organism-based.
For assay [4], the system named is Mus musculus. Description: Cardioprotective activity against DOX-induced acute heart failure DCM in ip dosed C57BL/6J mouse model assessed as improvement in the maximum descending rate of the LV pressure administered qd from day 10 post DOX-challenge measured after 50 days by echocardiography. In kind it is functional, organism-based.
Assay [5] has as its system Mus musculus. Description: Cardioprotective activity against DOX-induced acute heart failure DCM in ip dosed C57BL/6J mouse model assessed as improvement in the maximum ascending rate of the LV pressure administered qd from day 10 post DOX-challenge measured after 50 days by echocardiography. The assay is classed as functional, organism-based.
Assay [6] has as its system Mus musculus. The experiment in a line: Cardioprotective activity against DOX-induced acute heart failure DCM in ip dosed C57BL/6J mouse model assessed as increase in ejection fraction administered qd from day 10 post DOX-challenge measured after 50 days by echocardiography. In kind it is functional, organism-based.
For assay [7], the system named is Mus musculus. The experiment in a line: Cardioprotective activity against DOX-induced acute heart failure DCM in ip dosed C57BL/6J mouse model assessed as increase in survival rate administered qd from day 10 post DOX-challenge measured after 50 days by echocardiography. In kind it is functional, organism-based.
The subject of assay [8] is Mus musculus. The experiment in a line: Cardioprotective activity against DOX-induced chronic heart failure DCM ip dosed C57BL/6J mouse model assessed as improvement of LV diastolic anterior wall administered qd from day 70 post DOX challenge measured after 35 days. In kind it is functional, organism-based.
The test system of assay [9] is Mus musculus. The experiment in a line: Cardioprotective activity against DOX-induced chronic heart failure DCM ip dosed C57BL/6J mouse model assessed as improvement of fractional shortening administered qd from day 70 post DOX challenge measured after 35 days. In kind it is functional, organism-based.
The test system of assay [10] is Mus musculus. The experiment in a line: Cardioprotective activity against DOX-induced chronic heart failure DCM ip dosed C57BL/6J mouse model assessed as improvement of ejection fraction administered qd from day 70 post DOX challenge measured after 35 days. In kind it is functional, organism-based.
The test system of assay [11] is Mus musculus. Description: Cardioprotective activity against DOX-induced chronic heart failure DCM ip dosed C57BL/6J mouse model assessed as improvement of systolic interventricular septum administered qd from day 70 post DOX challenge measured after 35 days. The assay is classed as functional, organism-based.
Assay [12] concerns Mus musculus. Description: Cardioprotective activity against DOX-induced chronic heart failure DCM ip dosed C57BL/6J mouse model assessed as improvement of diastolic interventricular septum administered qd from day 70 post DOX challenge measured after 35 days. In kind it is functional, organism-based.
Assay [13] relates to Mus musculus. Description: Cardioprotective activity against DOX-induced chronic heart failure DCM ip dosed C57BL/6J mouse model assessed as increase in survival rate administered qd from day 70 post DOX challenge measured after 35 days. In kind it is functional, organism-based. Put shortly: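 Chronic DOX model: ip DOX at 3.5 mg/kg weekly for 8 weeks, then once-daily treatment with the indicated agent beginning two weeks after the last DOX dose. Survival followed by Kaplan-Meier curves and compared with a log rank test, n = 20/group.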

For the molecule `CC1(C)[C@@H](O[C@H]2O[C@H](C(=O)O)[C@@H](O)[C@H](O)[C@H]2O[C@@H]2O[C@H](C(=O)O)[C@@H](O)[C@H](O)[C@H]2O)CC[C@]2(C)[C@H]3C(=O)C=C4[C@@H]5C[C@@](C)(CNC6CCCCC6)CC[C@]5(C)CC[C@@]4(C)[C@]3(C)CC[C@@H]12`, the ED50 in assay [1] amounted to 193 µM.

As to `CC1(C)[C@@H](O[C@H]2O[C@H](C(=O)O)[C@@H](O)[C@H](O)[C@H]2O[C@@H]2O[C@H](C(=O)O)[C@@H](O)[C@H](O)[C@H]2O)CC[C@]2(C)[C@H]3C(=O)C=C4[C@@H]5C[C@@](C)(C(=O)O)CC[C@]5(C)CC[C@@]4(C)[C@]3(C)CC[C@@H]12` [GLYCYRRHIZIN], binding in assay [2] was put at a Kd of 150 µM. Further, the ED50 in [1] came out at 70 µM.

Regarding `CC1(C)[C@@H](O[C@H]2O[C@H](C(=O)O)[C@@H](O)[C@H](O)[C@H]2O[C@@H]2O[C@H](C(=O)O)[C@@H](O)[C@H](O)[C@H]2O)CC[C@]2(C)[C@H]3C(=O)C=C4[C@@H]5C[C@@](C)(CN[C@@H](Cc6c[nH]c7ccccc67)C(=O)O)CC[C@]5(C)CC[C@@]4(C)[C@]3(C)CC[C@@H]12`, the result in the assay on Mus musculus [3], in the assay with Mus musculus [4], in the assay on Mus musculus [5], in the assay with Mus musculus [6] and with Mus musculus [7] was Active. Further, the ED50 in assay [1] is 144 µM.

As to `CC1(C)[C@@H](O[C@H]2O[C@H](C(=O)O)[C@@H](O)[C@H](O)[C@H]2O[C@@H]2O[C@H](C(=O)O)[C@@H](O)[C@H](O)[C@H]2O)CC[C@]2(C)[C@H]3C(=O)C=C4[C@@H]5C[C@@](C)(CN[C@@H](CCC(=O)O)C(=O)O)CC[C@]5(C)CC[C@@]4(C)[C@]3(C)CC[C@@H]12`, the result in the assay with Mus musculus [8], in the assay with Mus musculus [9], with Mus musculus [10], in the assay with Mus musculus [11], in the assay on Mus musculus [12] and in the assay on Mus musculus [13] was Active. Moreover, the outcome in the assay with Mus musculus [3], in the assay with Mus musculus [4], in the assay with Mus musculus [5], in the assay on Mus musculus [6] and in the assay on Mus musculus [7] was Active. Besides, in [1], the ED50 is 141 µM.

Consider `CCCNC[C@@]1(C)CC[C@]2(C)CC[C@]3(C)C(=CC(=O)[C@@H]4[C@@]5(C)CC[C@H](O[C@H]6O[C@H](C(=O)O)[C@@H](O)[C@H](O)[C@H]6O[C@@H]6O[C@H](C(=O)O)[C@@H](O)[C@H](O)[C@H]6O)C(C)(C)[C@@H]5CC[C@]43C)[C@@H]2C1`, for which, in assay [1], the ED50 was determined as 226 µM.

For `CC1(C)[C@@H](O[C@H]2O[C@H](C(=O)O)[C@@H](O)[C@H](O)[C@H]2O[C@@H]2O[C@H](C(=O)O)[C@@H](O)[C@H](O)[C@H]2O)CC[C@]2(C)[C@H]3C(=O)C=C4[C@@H]5C[C@@](C)(CN[C@@H](Cc6ccccc6)C(=O)O)CC[C@]5(C)CC[C@@]4(C)[C@]3(C)CC[C@@H]12`, the inhibition result in [1] is “inactive”.

With `CC1(C)[C@@H](O[C@H]2O[C@H](C(=O)O)[C@@H](O)[C@H](O)[C@H]2O[C@@H]2O[C@H](C(=O)O)[C@@H](O)[C@H](O)[C@H]2O)CC[C@]2(C)[C@H]3C(=O)C=C4[C@@H]5C[C@@](C)(CN[C@@H](CO)C(=O)O)CC[C@]5(C)CC[C@@]4(C)[C@]3(C)CC[C@@H]12`, the result in the assay on Mus musculus [3], in the assay on Mus musculus [4], in the assay on Mus musculus [5], in the assay with Mus musculus [6] and in the assay with Mus musculus [7] was Active. Also, in assay [1], the ED50 came out at 161 µM.

On to `CC1(C)[C@@H](O[C@H]2O[C@H](C(=O)O)[C@@H](O)[C@H](O)[C@H]2O[C@@H]2O[C@H](C(=O)O)[C@@H](O)[C@H](O)[C@H]2O)CC[C@]2(C)[C@H]3C(=O)C=C4[C@@H]5C[C@@](C)(CNCC(=O)O)CC[C@]5(C)CC[C@@]4(C)[C@]3(C)CC[C@@H]12`, for which the outcome in the assay with Mus musculus [3], in the assay with Mus musculus [4], in the assay with Mus musculus [5], with Mus musculus [6] and in the assay on Mus musculus [7] was inactive. In addition, the inhibition result in assay [1] is “inactive”.

With `CC1(C)[C@@H](O[C@H]2O[C@H](C(=O)O)[C@@H](O)[C@H](O)[C@H]2O[C@@H]2O[C@H](C(=O)O)[C@@H](O)[C@H](O)[C@H]2O)CC[C@]2(C)[C@H]3C(=O)C=C4[C@@H]5C[C@@](C)(CN[C@@H](Cc6ccc(O)cc6)C(=O)O)CC[C@]5(C)CC[C@@]4(C)[C@]3(C)CC[C@@H]12`, the inhibition entry in assay [1] is “inactive”.

Consider `CC1(C)[C@@H](O[C@H]2O[C@H](C(=O)O)[C@@H](O)[C@H](O)[C@H]2O[C@@H]2O[C@H](C(=O)O)[C@@H](O)[C@H](O)[C@H]2O)CC[C@]2(C)[C@H]3C(=O)C=C4[C@@H]5C[C@@](C)(CN[C@@H](CC(=O)O)C(=O)O)CC[C@]5(C)CC[C@@]4(C)[C@]3(C)CC[C@@H]12`, for which the outcome with Mus musculus [8], in the assay on Mus musculus [9], in the assay on Mus musculus [10], in the assay on Mus musculus [11], in the assay with Mus musculus [12] and in the assay on Mus musculus [13] was inactive. Besides, the outcome with Mus musculus [3], in the assay on Mus musculus [4], with Mus musculus [5], in the assay on Mus musculus [6] and in the assay with Mus musculus [7] was Active. For the same molecule, in assay [1], the ED50 was determined as 144 µM.

Regarding `C[C@H](NC[C@@]1(C)CC[C@]2(C)CC[C@]3(C)C(=CC(=O)[C@@H]4[C@@]5(C)CC[C@H](O[C@H]6O[C@H](C(=O)O)[C@@H](O)[C@H](O)[C@H]6O[C@@H]6O[C@H](C(=O)O)[C@@H](O)[C@H](O)[C@H]6O)C(C)(C)[C@@H]5CC[C@]43C)[C@@H]2C1)C(=O)O`, the outcome in the assay with Mus musculus [4] and in the assay on Mus musculus [5] was Active. The outcome in the assay on Mus musculus [6] and in the assay with Mus musculus [7] was inactive. In addition, in [1], the ED50 worked out at 337 µM.

As usually defined, the Kd is the equilibrium constant for the complex coming apart. The low end stands for a tighter complex, the high end for a looser complex.
